The text below walks through data of ChEMBL document CHEMBL5331111, “Synthetic Biology Facilitates Semisynthetic Development of Type V Glycopeptide Antibiotics Targeting Vancomycin-Resistant Enterococcus” (J Med Chem, 2023).

What all share (format): functional
In experiment [1] the test system is Staphylococcus aureus. Briefly: Antibacterial activity against Staphylococcus aureus ATCC 33591 assessed as reduction in bacterial growth by Mueller-Hinton broth based assay. The gist of the method:
(§1)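 Broth MIC by standard procedure in Mueller-Hinton broth, for both B. subtilis 168 and S. aureus ATCC 33591.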

For experiment [2], the system named is Mycolicibacterium smegmatis. The experiment in a line: Antimycobacterial activity against Mycobacterium smegmatis MC2 155 assessed as inhibition of bacterial growth measured after 2 days by resazurin dye based analysis. The conditions noted are these: MC2 155, 48 h, time 2 day. The gist of the method: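 Strains grown in 7H9 broth with 0.2% glycerol, 10% OADC and 0.05% Tween-80. Inoculum was about 5 × 10^5 CFU/mL, checked by plating on 7H10/OADC agar to be 3–8 × 10^5. Read at 2 days for M. smegmatis and 7 days for M. tuberculosis H37Ra, M. bovis and M. avium. Resazurin 30 μg/mL was then added for one further day. Values are averages of at least two experiments.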

Experiment [3] has as its system Enterococcus faecium. Briefly: Antibacterial activity against vancomycin-resistant Enterococcus faecium ATCC 700221 assessed as inhibition of bacterial growth by Mueller-Hinton broth based assay.
The subject of experiment [4] is Enterococcus faecalis. Briefly: Antibacterial activity against vancomycin-resistant Enterococcus faecalis ATCC 51299 assessed as inhibition of bacterial growth by Mueller-Hinton broth based assay.
Experiment [5] has as its system Bacillus subtilis. Briefly: Antibacterial activity against Bacillus subtilis 168 assessed as reduction in bacterial growth by Mueller-Hinton broth based assay. An outline of the steps:
as §1

Converted amounts (≈) assume the structure as drawn.

Turning to `CN1C(=O)[C@@H]2NC(=O)[C@@H]3NC(=O)[C@@H](c4ccc(O)cc4)NC(=O)[C@H](NC(=O)C(Nc4ccsc4)c4ccc(O)cc4)Cc4c[nH]c5cc(ccc45)-c4cc3cc(c4O)Oc3ccc(cc3)C[C@H]1C(=O)N[C@@H](C(=O)O)c1ccc(O)c(c1)Oc1ccc2cc1` (some centres not stated), the MIC (in general, the lowest concentration that inhibits growth of the organism) is 4 µg/mL (≈ 3.32 µM) in experiment [1]; greater than 128 µg/mL in experiment [2]; 8 µg/mL (≈ 6.65 µM) in experiment [3]; 4 µg/mL (≈ 3.32 µM) in experiment [4]; 1 µg/mL (≈ 0.831 µM) in experiment [5].
Regarding `CN1C(=O)[C@@H]2NC(=O)[C@@H]3NC(=O)[C@@H](c4ccc(O)cc4)NC(=O)[C@H](NC(=O)C(Nc4ccc(F)cc4)c4ccc(O)cc4)Cc4c[nH]c5cc(ccc45)-c4cc3cc(c4O)Oc3ccc(cc3)C[C@H]1C(=O)N[C@@H](C(=O)O)c1ccc(O)c(c1)Oc1ccc2cc1` (some centres not stated), the MIC in experiment [1] is 8 µg/mL (≈ 6.58 µM); in experiment [2], greater than 128 µg/mL; in experiment [3] it was 8 µg/mL (≈ 6.58 µM); in experiment [4], 8 µg/mL (≈ 6.58 µM); in experiment [5], 2 µg/mL (≈ 1.65 µM).
Take `CN1C(=O)[C@@H]2NC(=O)[C@@H]3NC(=O)[C@@H](c4ccc(O)cc4)NC(=O)[C@H](NC(=O)C(Nc4cc(C(F)(F)F)cc(C(F)(F)F)c4)c4ccc(O)cc4)Cc4c[nH]c5cc(ccc45)-c4cc3cc(c4O)Oc3ccc(cc3)C[C@H]1C(=O)N[C@@H](C(=O)O)c1ccc(O)c(c1)Oc1ccc2cc1` (some centres not stated): the MIC in experiment [1] is 8 µg/mL (≈ 6 µM); in experiment [2], greater than 128 µg/mL; in experiment [3], 8 µg/mL (≈ 6 µM); in experiment [4], 8 µg/mL (≈ 6 µM); in experiment [5], 8 µg/mL (≈ 6 µM).
As to `CN(C)CCCNCCCNC(=O)[C@@H]1NC(=O)[C@@H]2Cc3ccc(cc3)Oc3cc4cc(c3O)-c3ccc5c(c[nH]c5c3)C[C@@H](NC(=O)Cc3ccc(O)cc3)C(=O)N[C@H](c3ccc(O)cc3)C(=O)N[C@H]4C(=O)N[C@@H](C(=O)N2C)c2ccc(cc2)Oc2cc1ccc2O`, the MIC in experiment [1] was greater than 128 µg/mL; in experiment [2], 1 µg/mL (≈ 0.802 µM); in experiment [3], 2 µg/mL (≈ 1.6 µM); in experiment [4] it was 16 µg/mL (≈ 12.8 µM); in experiment [5] it was 8 µg/mL (≈ 6.41 µM).
For `CN1C(=O)[C@@H]2NC(=O)[C@@H]3NC(=O)[C@@H](c4ccc(O)cc4)NC(=O)[C@H](NC(=O)C(Nc4cccc(O)c4O)c4ccc(O)cc4)Cc4c[nH]c5cc(ccc45)-c4cc3cc(c4O)Oc3ccc(cc3)C[C@H]1C(=O)N[C@@H](C(=O)O)c1ccc(O)c(c1)Oc1ccc2cc1` (some centres not stated), the minimum inhibitory concentration (MIC) in experiment [1] was 16 µg/mL (≈ 13 µM); in experiment [2], greater than 128 µg/mL; in experiment [3] it was 16 µg/mL (≈ 13 µM); in experiment [4] it was 8 µg/mL (≈ 6.51 µM); in experiment [5], 4 µg/mL (≈ 3.25 µM).
With `CN1C(=O)[C@@H]2NC(=O)[C@@H]3NC(=O)[C@@H](c4ccc(O)cc4)NC(=O)[C@H](NC(=O)C(Nc4cccc(C(F)(F)F)c4)c4ccc(O)cc4)Cc4c[nH]c5cc(ccc45)-c4cc3cc(c4O)Oc3ccc(cc3)C[C@H]1C(=O)N[C@@H](C(=O)O)c1ccc(O)c(c1)Oc1ccc2cc1` (some centres not stated), the minimal inhibitory concentration (MIC) was 8 µg/mL (≈ 6.32 µM) in experiment [1]; greater than 128 µg/mL in experiment [2]; 16 µg/mL (≈ 12.6 µM) in experiment [3]; 8 µg/mL (≈ 6.32 µM) in experiment [4]; 4 µg/mL (≈ 3.16 µM) in experiment [5].
For the compound `CN1C(=O)[C@@H]2NC(=O)[C@@H]3NC(=O)[C@@H](c4ccc(O)cc4)NC(=O)[C@H](NC(=O)C(Nc4ccc(O)c(O)c4O)c4ccc(O)cc4)Cc4c[nH]c5cc(ccc45)-c4cc3cc(c4O)Oc3ccc(cc3)C[C@H]1C(=O)N[C@@H](C(=O)O)c1ccc(O)c(c1)Oc1ccc2cc1` (some centres not stated), the minimum inhibitory concentration (MIC) in experiment [1] was 16 µg/mL (≈ 12.8 µM); in experiment [2], greater than 128 µg/mL; in experiment [3], 16 µg/mL (≈ 12.8 µM); in experiment [4], 8 µg/mL (≈ 6.42 µM); in experiment [5] it was 4 µg/mL (≈ 3.21 µM).
`CN1C(=O)[C@@H]2NC(=O)[C@@H]3NC(=O)[C@@H](c4ccc(O)cc4)NC(=O)[C@H](NC(=O)C(Nc4cc(Cl)cc(Cl)c4Cl)c4ccc(O)cc4)Cc4c[nH]c5cc(ccc45)-c4cc3cc(c4O)Oc3ccc(cc3)C[C@H]1C(=O)N[C@@H](C(=O)O)c1ccc(O)c(c1)Oc1ccc2cc1` (some centres not stated): the MIC in experiment [1] was 4 µg/mL (≈ 3.08 µM); in experiment [2] it was greater than 128 µg/mL; in experiment [3], 16 µg/mL (≈ 12.3 µM); in experiment [4] it was 8 µg/mL (≈ 6.15 µM); in experiment [5], 4 µg/mL (≈ 3.08 µM).
As to `CN1C(=O)[C@@H]2NC(=O)[C@@H]3NC(=O)[C@@H](c4ccc(O)cc4)NC(=O)[C@H](NC(=O)C(Nc4cc(F)cc(F)c4F)c4ccc(O)cc4)Cc4c[nH]c5cc(ccc45)-c4cc3cc(c4O)Oc3ccc(cc3)C[C@H]1C(=O)N[C@@H](C(=O)O)c1ccc(O)c(c1)Oc1ccc2cc1` (some centres not stated), the MIC is 8 µg/mL (≈ 6.39 µM) in experiment [1]; greater than 128 µg/mL in experiment [2]; 4 µg/mL (≈ 3.2 µM) in experiment [3]; 8 µg/mL (≈ 6.39 µM) in experiment [4]; 4 µg/mL (≈ 3.2 µM) in experiment [5].
On to `CN1C(=O)[C@@H]2NC(=O)[C@@H]3NC(=O)[C@@H](c4ccc(O)cc4)NC(=O)[C@H](NC(=O)C(Nc4cccc(-c5ccc(F)cc5)c4)c4ccc(O)cc4)Cc4c[nH]c5cc(ccc45)-c4cc3cc(c4O)Oc3ccc(cc3)C[C@H]1C(=O)N[C@@H](C(=O)O)c1ccc(O)c(c1)Oc1ccc2cc1` (some centres not stated), for which the MIC in experiment [1] was greater than 128 µg/mL; in experiment [2], greater than 128 µg/mL; in experiment [3] it was 16 µg/mL (≈ 12.4 µM); in experiment [4], 16 µg/mL (≈ 12.4 µM); in experiment [5], greater than 128 µg/mL.
Turning to `CN[C@H](CC(C)C)C(=O)N[C@H]1C(=O)N[C@@H](CC(N)=O)C(=O)N[C@H]2C(=O)N[C@H]3C(=O)N[C@H](C(=O)N[C@H](C(=O)O)c4cc(O)cc(O)c4-c4cc3ccc4O)[C@H](O)c3ccc(c(Cl)c3)Oc3cc2cc(c3O[C@@H]2O[C@H](CO)[C@@H](O)[C@H](O)[C@H]2O[C@H]2C[C@](C)(N)[C@H](O)[C@H](C)O2)Oc2ccc(cc2Cl)[C@H]1O` [VANCOMYCIN], the MIC is 4 µg/mL (≈ 2.76 µM) in experiment [2], greater than 128 µg/mL in experiment [3], 32 µg/mL (≈ 22.1 µM) in experiment [4] and 0.5 µg/mL (≈ 0.345 µM) in experiment [5].
`CN1C(=O)[C@@H]2NC(=O)[C@@H]3NC(=O)[C@@H](c4ccc(O)cc4)NC(=O)[C@H](NC(=O)C(Nc4ccccn4)c4ccc(O)cc4)Cc4c[nH]c5cc(ccc45)-c4cc3cc(c4O)Oc3ccc(cc3)C[C@H]1C(=O)N[C@@H](C(=O)O)c1ccc(O)c(c1)Oc1ccc2cc1` (some centres not stated): the MIC in experiment [3] turned out to be 16 µg/mL (≈ 13.4 µM); in experiment [4] it was 16 µg/mL (≈ 13.4 µM); in experiment [5], 4 µg/mL (≈ 3.34 µM).
Consider `CN1C(=O)[C@@H]2NC(=O)[C@@H]3NC(=O)[C@@H](c4ccc(O)cc4)NC(=O)[C@H](NC(=O)C(Nc4ccc(Br)cc4)c4ccc(O)cc4)Cc4c[nH]c5cc(ccc45)-c4cc3cc(c4O)Oc3ccc(cc3)C[C@H]1C(=O)N[C@@H](C(=O)O)c1ccc(O)c(c1)Oc1ccc2cc1` (some centres not stated), for which the MIC in experiment [1] is 4 µg/mL (≈ 3.13 µM); in experiment [2] it was greater than 128 µg/mL; in experiment [3] it was 8 µg/mL (≈ 6.27 µM); in experiment [4], 8 µg/mL (≈ 6.27 µM); in experiment [5], 2 µg/mL (≈ 1.57 µM).
On to `CN1C(=O)[C@@H]2NC(=O)[C@@H]3NC(=O)[C@@H](c4ccc(O)cc4)NC(=O)[C@H](NC(=O)C(Nc4ccc(B(O)O)cc4)c4ccc(O)cc4)Cc4c[nH]c5cc(ccc45)-c4cc3cc(c4O)Oc3ccc(cc3)C[C@H]1C(=O)N[C@@H](C(=O)O)c1ccc(O)c(c1)Oc1ccc2cc1` (some centres not stated), for which the MIC in experiment [1] is 8 µg/mL (≈ 6.45 µM); in experiment [2] it was greater than 128 µg/mL; in experiment [3], 8 µg/mL (≈ 6.45 µM); in experiment [4], 8 µg/mL (≈ 6.45 µM); in experiment [5], 1 µg/mL (≈ 0.806 µM).
Regarding `CN1C(=O)[C@@H]2NC(=O)[C@@H]3NC(=O)[C@@H](c4ccc(O)cc4)NC(=O)[C@H](NC(=O)C(Nc4cc(O)cc(O)c4)c4ccc(O)cc4)Cc4c[nH]c5cc(ccc45)-c4cc3cc(c4O)Oc3ccc(cc3)C[C@H]1C(=O)N[C@@H](C(=O)O)c1ccc(O)c(c1)Oc1ccc2cc1` (some centres not stated), the MIC in experiment [1] is 4 µg/mL (≈ 3.25 µM); in experiment [2] it was greater than 128 µg/mL; in experiment [3] it was 16 µg/mL (≈ 13 µM); in experiment [4], 4 µg/mL (≈ 3.25 µM); in experiment [5], 1 µg/mL (≈ 0.814 µM).
On to `CN1C(=O)[C@@H]2NC(=O)[C@@H]3NC(=O)[C@@H](c4ccc(O)cc4)NC(=O)[C@H](NC(=O)C(Nc4cccc(O)c4)c4ccc(O)cc4)Cc4c[nH]c5cc(ccc45)-c4cc3cc(c4O)Oc3ccc(cc3)C[C@H]1C(=O)N[C@@H](C(=O)O)c1ccc(O)c(c1)Oc1ccc2cc1` (some centres not stated), for which the MIC was 4 µg/mL (≈ 3.3 µM) in experiment [1]; greater than 128 µg/mL in experiment [2]; 4 µg/mL (≈ 3.3 µM) in experiment [3]; 4 µg/mL (≈ 3.3 µM) in experiment [4]; 0.5 µg/mL (≈ 0.412 µM) in experiment [5].
Take `CN1C(=O)[C@@H]2NC(=O)[C@@H]3NC(=O)[C@@H](c4ccc(O)cc4)NC(=O)[C@H](NC(=O)C(Nc4cccc(F)c4F)c4ccc(O)cc4)Cc4c[nH]c5cc(ccc45)-c4cc3cc(c4O)Oc3ccc(cc3)C[C@H]1C(=O)N[C@@H](C(=O)O)c1ccc(O)c(c1)Oc1ccc2cc1` (some centres not stated): the MIC is 16 µg/mL (≈ 13 µM) in experiment [1]; greater than 128 µg/mL in experiment [2]; 16 µg/mL (≈ 13 µM) in experiment [3]; 16 µg/mL (≈ 13 µM) in experiment [4]; 8 µg/mL (≈ 6.49 µM) in experiment [5].
